From ChEMBL document CHEMBL1933039, “6-alkylsalicylates are selective Tip60 inhibitors and target the acetyl-CoA binding site” (Eur J Med Chem, 2012)
pIC50: −log10 of the molar value. Activity calls are given as the source filed them. The calls are words filed in the database; no cut-off is given here.

Columns and labels:
[1] = molecular target: Histone acetyltransferase KAT5 (Homo sapiens) (UniProt Q92993); experiment: Inhibition of His-tagged human recombinant Tip60 expressed in Escherichia coli BL21(DE3) cells using [14C][…] and histone H4 as substrate at 200 uM after 5 mins by scintillation counting
Chain of Histone acetyltransferase KAT5 (Homo sapiens) (Q92993 whole entry, looked up, the tested form may be a part): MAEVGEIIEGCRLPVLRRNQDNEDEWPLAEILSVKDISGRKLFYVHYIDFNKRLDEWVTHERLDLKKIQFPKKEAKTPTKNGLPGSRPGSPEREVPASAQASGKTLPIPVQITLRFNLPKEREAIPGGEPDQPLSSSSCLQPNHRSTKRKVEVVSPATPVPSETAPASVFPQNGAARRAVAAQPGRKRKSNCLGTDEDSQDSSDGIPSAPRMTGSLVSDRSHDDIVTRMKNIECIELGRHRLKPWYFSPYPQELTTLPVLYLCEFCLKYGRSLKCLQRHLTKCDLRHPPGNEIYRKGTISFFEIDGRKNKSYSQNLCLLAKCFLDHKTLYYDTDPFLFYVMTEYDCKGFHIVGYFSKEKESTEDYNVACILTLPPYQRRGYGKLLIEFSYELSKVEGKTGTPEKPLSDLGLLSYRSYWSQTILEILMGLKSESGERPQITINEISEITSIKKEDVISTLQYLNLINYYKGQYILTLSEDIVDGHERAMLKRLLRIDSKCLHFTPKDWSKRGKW
Outline: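 Single-point screen at 200 µM inhibitor: 100 nM Tip60, 10 µM [14C]Ac-CoA, 100 µM H4-20 peptide in 50 mM HEPES pH 8.0, 0.1 mM EDTA, BSA, 1 mM DTT, 0.1% Triton X-100, 2% DMSO. Components equilibrated 5 min at 30 °C before enzyme start. Products spotted on P81 paper, washed with bicarbonate, counted by scintillation. No-enzyme background subtracted.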

[2] = molecular target: Histone acetyltransferase KAT5 (Homo sapiens) (UniProt Q92993); experiment: Inhibition of Tip60-mediated histone H3 acetylation in human HeLa nuclear extracts at 50 uM after 15 mins by ELISA
Outline: (§1)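 HeLa nuclear extract (Dignam method) at 2.5 µg/mL final protein as enzyme source. Biotinylated H3 (aa 1–21) or H4 (aa 2–24) peptide immobilized on streptavidin. Reaction run 15 min in 50 mM HEPES pH 7.4, 0.01% Triton X-100, 0.1 mM EDTA, BSA, 1 mM DTT. Anti-acetyl-lysine ELISA readout. Triplicates, normalized to no-inhibitor and no-enzyme controls.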

[3] = molecular target: Histone acetyltransferase KAT5 (Homo sapiens) (UniProt Q92993); experiment: Inhibition of Tip60-mediated histone H3 acetylation in human HeLa nuclear extracts at 200 uM after 15 mins by ELISA; outline: as §1
[4] = molecular target: Histone acetyltransferase KAT5 (Homo sapiens) (UniProt Q92993); experiment: Inhibition of Tip60-mediated histone H4 acetylation in human HeLa nuclear extracts at 50 uM after 15 mins by ELISA; outline: as §1
[5] = molecular target: Histone acetyltransferase KAT5 (Homo sapiens) (UniProt Q92993); experiment: Inhibition of Tip60-mediated histone H4 acetylation in human HeLa nuclear extracts at 200 uM after 15 mins by ELISA; outline: as §1
[6] = molecular target: Histone acetyltransferase p300 (Homo sapiens) (UniProt Q09472); experiment: Inhibition of human recombinant His-tagged p300 HAT domain expressed in Escherichia coli BL21(DE3) cells using [14C][…] and histone H4 as substrate at 200 uM after 5 mins by scintillation counting
Chain of Histone acetyltransferase p300 (Homo sapiens) (Q09472 whole entry, the tested form may be a part): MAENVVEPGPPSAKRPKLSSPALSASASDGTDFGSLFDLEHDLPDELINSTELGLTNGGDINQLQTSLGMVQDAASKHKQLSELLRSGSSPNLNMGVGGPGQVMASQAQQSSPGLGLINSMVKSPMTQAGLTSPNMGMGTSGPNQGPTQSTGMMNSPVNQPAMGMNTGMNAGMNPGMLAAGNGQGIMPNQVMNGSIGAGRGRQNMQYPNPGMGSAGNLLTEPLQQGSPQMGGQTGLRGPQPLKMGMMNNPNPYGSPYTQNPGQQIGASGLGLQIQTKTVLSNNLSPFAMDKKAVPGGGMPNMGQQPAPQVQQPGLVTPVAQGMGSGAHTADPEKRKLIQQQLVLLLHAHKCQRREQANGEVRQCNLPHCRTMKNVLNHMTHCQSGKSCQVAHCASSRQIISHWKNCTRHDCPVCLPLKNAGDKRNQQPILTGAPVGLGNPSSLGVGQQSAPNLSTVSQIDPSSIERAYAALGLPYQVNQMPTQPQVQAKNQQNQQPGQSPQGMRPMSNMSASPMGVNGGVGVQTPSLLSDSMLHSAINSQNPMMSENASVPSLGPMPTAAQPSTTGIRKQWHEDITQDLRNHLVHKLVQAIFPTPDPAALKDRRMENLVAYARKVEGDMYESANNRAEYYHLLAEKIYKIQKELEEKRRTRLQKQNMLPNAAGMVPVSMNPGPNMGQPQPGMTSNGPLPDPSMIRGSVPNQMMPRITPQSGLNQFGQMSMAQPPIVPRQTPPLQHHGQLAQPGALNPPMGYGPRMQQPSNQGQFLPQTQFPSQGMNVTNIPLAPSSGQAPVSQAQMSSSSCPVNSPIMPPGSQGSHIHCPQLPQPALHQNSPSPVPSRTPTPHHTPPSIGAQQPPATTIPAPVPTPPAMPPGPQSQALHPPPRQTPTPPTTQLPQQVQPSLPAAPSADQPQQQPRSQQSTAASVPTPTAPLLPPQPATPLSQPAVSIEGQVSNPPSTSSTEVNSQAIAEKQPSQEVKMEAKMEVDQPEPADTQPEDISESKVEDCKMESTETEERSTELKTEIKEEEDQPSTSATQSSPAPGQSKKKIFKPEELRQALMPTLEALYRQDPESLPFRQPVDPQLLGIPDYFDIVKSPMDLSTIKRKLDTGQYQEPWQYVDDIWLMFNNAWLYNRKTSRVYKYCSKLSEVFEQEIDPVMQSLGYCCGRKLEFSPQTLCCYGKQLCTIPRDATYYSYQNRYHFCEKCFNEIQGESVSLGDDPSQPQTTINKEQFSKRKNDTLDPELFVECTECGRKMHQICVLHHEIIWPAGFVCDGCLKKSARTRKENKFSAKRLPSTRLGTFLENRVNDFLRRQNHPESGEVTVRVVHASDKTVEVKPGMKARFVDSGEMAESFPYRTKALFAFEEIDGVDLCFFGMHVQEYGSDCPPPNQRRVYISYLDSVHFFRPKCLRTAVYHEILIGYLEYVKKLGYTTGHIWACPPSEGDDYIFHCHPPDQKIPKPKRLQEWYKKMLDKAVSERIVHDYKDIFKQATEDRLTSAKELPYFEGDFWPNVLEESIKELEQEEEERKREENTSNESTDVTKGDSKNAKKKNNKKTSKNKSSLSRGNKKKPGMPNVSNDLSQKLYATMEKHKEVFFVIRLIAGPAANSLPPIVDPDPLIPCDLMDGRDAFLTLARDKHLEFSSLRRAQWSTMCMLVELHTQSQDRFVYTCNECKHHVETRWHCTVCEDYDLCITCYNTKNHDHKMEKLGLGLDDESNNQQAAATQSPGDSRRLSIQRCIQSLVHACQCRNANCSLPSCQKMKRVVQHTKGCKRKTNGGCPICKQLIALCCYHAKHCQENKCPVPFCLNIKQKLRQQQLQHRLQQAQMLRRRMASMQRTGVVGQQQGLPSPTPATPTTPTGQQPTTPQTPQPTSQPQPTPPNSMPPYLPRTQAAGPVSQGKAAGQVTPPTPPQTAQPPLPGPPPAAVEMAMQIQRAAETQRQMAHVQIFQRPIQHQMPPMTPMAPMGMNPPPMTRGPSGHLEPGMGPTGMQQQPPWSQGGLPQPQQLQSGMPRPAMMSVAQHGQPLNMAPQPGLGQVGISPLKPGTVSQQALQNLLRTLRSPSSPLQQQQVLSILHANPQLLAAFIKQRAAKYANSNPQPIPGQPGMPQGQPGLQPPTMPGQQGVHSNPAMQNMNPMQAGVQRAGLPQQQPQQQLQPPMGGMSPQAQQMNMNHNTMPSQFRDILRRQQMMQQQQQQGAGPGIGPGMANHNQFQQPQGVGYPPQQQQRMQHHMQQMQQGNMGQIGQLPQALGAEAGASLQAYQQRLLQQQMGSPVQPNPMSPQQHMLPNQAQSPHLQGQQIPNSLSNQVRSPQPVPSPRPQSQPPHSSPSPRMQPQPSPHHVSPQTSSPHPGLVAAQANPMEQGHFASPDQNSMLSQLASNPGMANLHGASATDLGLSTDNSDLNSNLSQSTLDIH
Outline: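 Single-point screen at 200 µM inhibitor: 5 nM p300, 10 µM [14C]Ac-CoA, 100 µM H4-20 peptide in 50 mM HEPES pH 8.0, EDTA, BSA, DTT, Triton X-100, 2% DMSO, 30 °C. Enzyme-initiated after 5 min equilibration. Radioactivity on P81 paper counted. No-enzyme background subtracted.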

[7] = molecular target: Histone acetyltransferase KAT2B (Homo sapiens) (UniProt Q92831); experiment: Inhibition of human recombinant His-tagged PCAF HAT domain expressed in Escherichia coli BL21(DE3) cells using [14C][…] and histone H3 as substrate at 200 uM after 5 mins by scintillation counting
Chain of Histone acetyltransferase KAT2B (Homo sapiens) (Q92831 whole entry, looked up, the tested form may be a part): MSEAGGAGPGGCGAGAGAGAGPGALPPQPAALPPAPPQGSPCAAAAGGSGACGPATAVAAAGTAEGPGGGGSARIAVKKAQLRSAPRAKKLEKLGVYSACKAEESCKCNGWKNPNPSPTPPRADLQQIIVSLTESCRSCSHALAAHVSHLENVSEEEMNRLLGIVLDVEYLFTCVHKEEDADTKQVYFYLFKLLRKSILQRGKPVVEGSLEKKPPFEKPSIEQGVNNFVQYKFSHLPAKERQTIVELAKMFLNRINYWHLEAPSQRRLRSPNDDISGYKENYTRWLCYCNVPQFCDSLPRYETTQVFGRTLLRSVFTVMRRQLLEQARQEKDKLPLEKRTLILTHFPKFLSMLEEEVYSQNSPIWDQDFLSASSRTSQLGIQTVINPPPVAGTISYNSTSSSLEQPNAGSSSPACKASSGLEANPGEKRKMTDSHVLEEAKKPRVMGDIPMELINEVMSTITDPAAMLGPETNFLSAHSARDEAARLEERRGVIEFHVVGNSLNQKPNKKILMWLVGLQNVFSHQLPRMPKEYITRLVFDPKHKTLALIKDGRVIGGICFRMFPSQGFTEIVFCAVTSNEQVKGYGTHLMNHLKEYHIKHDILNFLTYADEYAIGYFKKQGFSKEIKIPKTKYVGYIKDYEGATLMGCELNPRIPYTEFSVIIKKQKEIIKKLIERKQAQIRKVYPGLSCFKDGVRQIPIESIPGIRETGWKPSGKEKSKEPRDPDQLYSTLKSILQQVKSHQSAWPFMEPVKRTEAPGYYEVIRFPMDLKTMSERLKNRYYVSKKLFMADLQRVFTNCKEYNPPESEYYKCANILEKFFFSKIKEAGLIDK

[8] = molecular target: Histone acetyltransferase p300 (Homo sapiens) (UniProt Q09472); experiment: Inhibition of human recombinant His-tagged p300 HAT domain expressed in Escherichia coli BL21(DE3) cells using [14C][…] and histone H4 as substrate at >200 uM after 5 mins by scintillation counting
[9] = molecular target: Histone acetyltransferase KAT5 (Rattus norvegicus) (UniProt Q99MK2); experiment: Inhibition of Tip60-mediated histone H3 acetylation in rat brain extracts at 30 uM after 15 mins by ELISA; assay type: tissue-based
Chain of Histone acetyltransferase KAT5 (Rattus norvegicus) (Q99MK2 whole entry): as the sequence (Q92993 whole entry, looked up, the tested form may be a part) above, with A175S counted along it
Outline: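 Rat brain-region nuclear extracts (Dignam method) at 40 µg/mL final protein. Inhibitor at 30 µM. Histone peptide immobilized via streptavidin, 15 min reaction in HEPES pH 7.4 buffer, anti-acetyl-lysine ELISA. Triplicates for each of two animals. Blank values subtracted.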

[10] = molecular target: Histone acetyltransferase KAT5 (Rattus norvegicus) (UniProt Q99MK2); experiment: Inhibition of Tip60-mediated histone H3 acetylation in rat brain extracts at 30 uM after 15 mins by ELISA
[11] = molecular target: T1, Histone acetyltransferase KAT8 (Homo sapiens, UniProt Q9H7Z6); experiment: Inhibition of human MOF expressed in Escherichia coli BL21(DE3) cells using [14C]AC-CoA and histone H4 as substrate after 5 mins by scintillation counting
T1 sequence (Q9H7Z6 whole entry): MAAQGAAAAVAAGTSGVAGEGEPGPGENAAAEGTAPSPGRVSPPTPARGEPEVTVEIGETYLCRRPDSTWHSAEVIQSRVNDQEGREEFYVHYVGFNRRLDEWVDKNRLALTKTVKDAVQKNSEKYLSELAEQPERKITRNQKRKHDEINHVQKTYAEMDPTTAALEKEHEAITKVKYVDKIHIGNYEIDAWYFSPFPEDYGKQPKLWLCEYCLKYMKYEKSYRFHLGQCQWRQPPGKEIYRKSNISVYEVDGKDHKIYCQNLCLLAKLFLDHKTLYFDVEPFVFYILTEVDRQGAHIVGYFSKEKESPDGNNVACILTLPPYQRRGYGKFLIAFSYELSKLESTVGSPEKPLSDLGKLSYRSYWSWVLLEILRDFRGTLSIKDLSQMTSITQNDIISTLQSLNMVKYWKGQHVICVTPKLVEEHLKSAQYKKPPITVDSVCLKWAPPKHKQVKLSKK

[12] = molecular target: Histone acetyltransferase KAT5 (Homo sapiens) (UniProt Q92993)
[13] = molecular target: Histone acetyltransferase KAT5 (Homo sapiens) (UniProt Q92993); remark: listed apart in the source
[14] = molecular target: Histone acetyltransferase KAT2B (Homo sapiens) (UniProt Q92831); experiment: Inhibition of human recombinant His-tagged PCAF HAT domain expressed in Escherichia coli BL21(DE3) cells using [14C][…] and histone H3 as substrate at >200 uM after 3.5 mins by scintillation counting

| SMILES | inhibition [1] | inhibition [2] | inhibition [3] [%] | inhibition [4] | inhibition [5] [%] | inhibition [6] [%] | inhibition [7] [%] | further results |
| --- | --- | --- | --- | --- | --- | --- | --- | --- |
| CCCCCCCc1ccc(CCc2cc(O)cc(O)c2C(=O)O)cc1 | – | Active | – | – | – | – | – | – |
| CCCCCCCCCCc1cccc(O)c1C(=O)O | > 76% | Active | > 50 | Active | > 50 | < 35 | < 35 | – |
| CCCCCCCCCCCCCCCc1cc(O)cc(O)c1C(=O)O | > 76% | Active | > 50 | – | > 50 | < 35 | < 35 | – |
| CCCCCCCCCCCCCC#Cc1ccccc1C(=O)OC | – | – | > 50 | – | > 50 | – | – | – |
| CCCCCCCOc1ccc(CCc2cccc(O)c2C(=O)O)cc1C(C)=O | – | Active | > 50 | – | > 50 | – | – | – |
| CCCCCCCCCCc1cc(O)cc(O)c1C(=O)O | > 76% | – | > 50 | – | > 50 | < 35 | < 35 | – |
| CCCCCCCCCCCCCCCc1ccccc1C(=O)O | – | – | > 50 | – | > 50 | – | – | – |
| C=CC/C=C\C/C=C\CCCCCCCc1cccc(O)c1C(=O)O | > 76% | Active | > 50 | Active | > 50 | < 20 | < 20 | inhibition [8]: 40%; inhibition [9]: Active; inhibition [10]: Active |

Now from value to compound, other results behind:

| inhibition [1] | inhibition [2] | inhibition [3] [%] | inhibition [4] | inhibition [5] [%] | inhibition [6] [%] | inhibition [7] [%] | SMILES | further results |
| --- | --- | --- | --- | --- | --- | --- | --- | --- |
| Active | – | – | – | – | – | – | CCCCCOc1ccc(CCc2cccc(O)c2C(=O)O)cc1C(C)O (stereo unspecified) | – |
| – | – | > 50 | Active | > 50 | – | – | CCCCCOc1ccc(/C=C\c2cccc(O)c2C(=O)O)cc1 | – |
| – | – | > 50 | Active | > 50 | – | – | CCCCCCCCCCCCCCOc1ccc(CCc2cccc(O)c2C(=O)O)cc1 | – |
| Active | – | – | – | – | – | – | COCCOc1ccc(CCc2cccc(O)c2C(=O)O)cc1 | – |
| > 76% | – | > 50 | – | > 50 | < 35 | < 35 | CCCCCOc1ccc(CCc2cccc(O)c2C(=O)O)cc1C(C)=O | – |
| – | – | > 50 | Active | > 50 | – | – | CCCCCOc1ccc(CCc2cccc(O)c2C(=O)O)cc1 | – |
| 88% | Active | > 50 | – | > 50 | < 35 | < 35 | CCCCCCCc1ccc(CCc2cccc(O)c2C(=O)O)cc1 | inhibition [8]: 30%; inhibition [9]: Active; pIC50 [11]: 4.33; Kii [12]: 572 µM; Kii [13]: 78 µM; inhibition [10]: Active; inhibition [14]: 3% |
| > 76% | Active | > 50 | – | > 50 | < 35 | < 35 | CC(C)CCCC(C)CCOc1ccc(CCc2cccc(O)c2C(=O)O)cc1 (stereo unspecified) | – |
